Screening results (PubChem BioAssay)
KCNK9 inh = inhibitors of human KCNK9 two-pore domain potassium channel; Q9NPC2; HEK293 KCNK9, FluxOR thallium flux fluorescence; active compounds read low; B-score at 10 µM; 310,000 tested, 1.2% active;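 active = ratio B-score over 3 SD below the library mean, with starting fluorescence within 5 SD of its mean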;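 note: negative B-score means less thallium flux so channel inhibition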
KCNQ1 block = blocks the human KCNQ1 potassium channel | P51787 | CHO-K1 KCNQ1, FluxOR thallium flux fluorescence; active compounds read high | B-score at 10 µM | 310,000 tested, 1.3% active | AID 2642;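 active = compounds whose thallium flux B-score, printed positive for inhibition, exceeds three library SD while starting fluorescence stays within three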;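 note: channel opened by potassium depolarization with thallium stimulus after 20 min compound exposure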
Target sequence (P51787 whole entry, looked up): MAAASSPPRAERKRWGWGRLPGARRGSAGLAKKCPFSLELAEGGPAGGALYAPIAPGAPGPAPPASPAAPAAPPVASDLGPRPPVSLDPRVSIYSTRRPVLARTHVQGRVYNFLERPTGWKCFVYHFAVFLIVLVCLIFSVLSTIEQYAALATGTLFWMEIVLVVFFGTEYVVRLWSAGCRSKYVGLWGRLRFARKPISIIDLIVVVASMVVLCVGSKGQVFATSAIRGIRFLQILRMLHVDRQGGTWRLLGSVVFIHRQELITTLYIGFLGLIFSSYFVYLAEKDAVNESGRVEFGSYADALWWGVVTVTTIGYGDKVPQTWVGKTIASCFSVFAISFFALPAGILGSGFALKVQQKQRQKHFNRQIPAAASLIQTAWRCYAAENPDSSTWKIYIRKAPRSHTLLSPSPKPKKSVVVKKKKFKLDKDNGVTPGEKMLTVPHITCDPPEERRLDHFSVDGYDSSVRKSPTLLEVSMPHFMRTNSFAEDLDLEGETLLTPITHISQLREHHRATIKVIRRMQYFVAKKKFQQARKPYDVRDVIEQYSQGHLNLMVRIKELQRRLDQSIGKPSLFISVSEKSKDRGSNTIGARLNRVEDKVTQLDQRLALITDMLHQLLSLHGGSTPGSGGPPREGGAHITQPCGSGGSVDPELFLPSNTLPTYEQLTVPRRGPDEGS
KCNQ1 act = potentiators or activators of human KCNQ1 potassium channel. P51787. CHO-K1 KCNQ1, thallium flux FluxOR fluorescence; active compounds read high. B-score at 10 µM. 310,000 tested, 0.35% active. AID 2648;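 active = fluorescence ratio B-score, a plate-corrected score, at least three library SD, with initial intensity B-score within 5 SD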
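System: CHO-K1 cells stably expressing KCNQ1 / Medium: assay buffer for compound exposure, DMSO matched across wells / Reagent: thallium- and potassium-containing depolarizing buffer / Compound: one concentration, matched DMSO / Incubation: 20 min compound pretreatment at room temperature / Measured by: kinetic FluxOR fluorescence, 10 s baseline plus 110 s post-stimulus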
hERG protect = compounds protecting human hERG from proarrhythmic drug block | activation (rescue from dofetilide block), less the hit threshold, % at 10 µM | CHO-hERG, FluxOR thallium flux, dofetilide IC70 present | 310,000 tested, 0.51% active;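 active = activation above the mean of controls blocked by dofetilide plus 5 SD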;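 note: thallium influx through hERG after potassium depolarization seen as dye fluorescence rise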
KCNK3 inh = human KCNK3 channel inhibition, primary screen; 340,000 tested, 0.84% active; AID 602410; CHO-KCNK3 thallium flux, FluxOR fluorescence; active compounds read low; B-score at 10 µM;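 active = B-score under library mean minus 4 SD, starting fluorescence ratio at most library mean plus 5 SD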;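 note: more negative B-score means stronger inhibition of thallium flux through KCNK3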
KCNK9 block conf = human KCNK9 inhibitor confirmation; shares compounds with KCNK9 inh; HEK293 KCNK9 cells, FluxOR thallium flux fluorescence; inhibition, % at 10 µM; 4,900 tested, 43% active;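 active = thallium signal inhibited by more than 5 SD of the compound-free buffer control wells, on both duplicate plates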
Kir2-1 spec = mouse Kir2.1 off-target activity of KCNK9 modulators | shares compounds with KCNK9 inh | Kir2.1 cells, FluxOR thallium flux fluorescence | inhibition, % at 10 µM | 4,900 tested, 4% active | AID 492993;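 active = thallium signal drop more than 5 SD beyond the mean of the no-compound control wells, seen in both duplicate plates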;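 note: signal is fluorescence rise after thallium addition divided by baseline fluorescence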
HEK293 Tl ctr = second check of KCNK9 modulator effects in non-induced HEK293 cells. inhibition, % at 10 µM. 4,900 tested, 40% active. FluxOR thallium flux. shares compounds with KCNK9 inh. AID 492997;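 active = thallium signal drop beyond 5 SD of the untreated control mean, on both duplicate plates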
Large screens that a line does not name were inactive (follow-up assays come after a bar, where shown). Sampled rows, rich in hits. Any-hit rate of the full collection: about 3.1%.

Cc1cccc(CN2CCCC(C(=O)N3CCCCC3)C2)c1 (centres undefined)	none
CCn1c2c(c3cc(OCC(C)C)ccc31)CCCC2=O	none | KCNK9 block conf inactive | Kir2-1 spec inactive | HEK293 Tl ctr inactive
CCC(CO)n1c(SCc2cc(=O)oc3cc(C)ccc23)nc2ccccc2c1=O (centres undefined)	KCNK9 inh -12 | KCNK9 block conf 53% | Kir2-1 spec inactive | HEK293 Tl ctr 26%
O=C(CCNC(=O)c1ccccc1)NCCc1ccc(Cl)cc1	none
CC1(C(=O)CSc2nc3ccccc3[nH]2)CCC(=O)O1 (centres undefined)	none
CC(C)N(C(C)C)S(=O)(=O)c1ccc(N2CCc3ccccc3C2)nc1	none | KCNK9 block conf inactive | Kir2-1 spec inactive | HEK293 Tl ctr inactive
Cc1[nH]n(-c2ccc(Br)cc2)c(=O)c1/C=N/NC(=O)c1ccccc1	none | KCNK9 block conf inactive | Kir2-1 spec inactive | HEK293 Tl ctr inactive
COc1ccc(F)cc1C(=O)C1CCCN(C(=O)c2cccc(N(C)C)c2)C1 (centres undefined)	none | KCNK9 block conf inactive | Kir2-1 spec inactive | HEK293 Tl ctr inactive
CC(C)C[C@H](NC(=O)c1nc[nH]c1C(=O)NCc1ccc(CNC(=O)OC(C)(C)C)cc1)C(=O)OC(C)(C)C	KCNK9 inh -8.84 | KCNK9 block conf 31.5% | Kir2-1 spec inactive | HEK293 Tl ctr 29.0%
CCN(CC)S(=O)(=O)c1ccc2[nH]cc(C(=O)NC3CC3)c(=O)c2c1	none
Cc1nc2ccc(NC(=O)c3ccc([N+](=O)[O-])cc3)cc2s1	none | KCNK9 block conf inactive | Kir2-1 spec inactive | HEK293 Tl ctr inactive
Cc1ccc(C(=O)NCC(=O)Nc2ccncc2)s1	none
Cc1cc(NC(=O)CSCC(=O)N(C)Cc2c(F)cccc2Cl)no1	none
CC(C)/C=C/CN1CCCC(N2CCN(c3cccc(Cl)c3)CC2)C1 (centres undefined)	none | KCNK9 block conf inactive | Kir2-1 spec inactive | HEK293 Tl ctr inactive
COc1cccc(OC)c1OCC(O)CN1CCN(c2ccccc2)CC1 (centres undefined)	none
Nc1nc2ncc(C(=O)c3cc(Cl)cc(Cl)c3O)cc2s1	none
Cc1ccc(S(=O)(=O)N2CC(=O)N3CCN(CCN)C3C2)cc1 (centres undefined)	none (no result: KCNK9 inh, KCNQ1 block, KCNQ1 act, hERG protect)
COc1ccc(CNC(=O)C(c2ccc(C)cc2)N(Cc2cccs2)C(=O)c2ccc3c(c2)OCCO3)cc1 (centres undefined)	none | KCNK9 block conf inactive | Kir2-1 spec inactive | HEK293 Tl ctr inactive
CC1(C)CC2CC(C)(CN2C(=O)COC(=O)c2ccc(NC(=O)CC#N)cc2)C1 (centres undefined)	none (no result: KCNK9 inh, KCNQ1 block, KCNQ1 act, hERG protect)
COc1ccccc1N1CCN(Cc2ccc(-c3ccccc3[N+](=O)[O-])o2)CC1	none | KCNK9 block conf inactive | Kir2-1 spec inactive | HEK293 Tl ctr inactive
CCc1noc(C)c1C(=O)N(C)CC(=O)Nc1ccc(Br)cc1C	none
CC(C)(C)NC(=O)C(c1ccc(F)cc1)N(C(=O)CCC(=O)Nc1ccccn1)C1CCCC1 (centres undefined)	none
COc1ccccc1CN(C)C(=O)c1cccc(S(=O)(=O)N2CCCc3ccccc32)c1	none (no result: KCNK9 inh, KCNQ1 block, KCNQ1 act, hERG protect)
OC(COC(c1ccccc1)c1ccccc1)CN1CCN(c2cccc(Cl)c2)CC1 (centres undefined)	none | KCNK9 block conf inactive | Kir2-1 spec inactive | HEK293 Tl ctr inactive
Cc1cc(C)n(C(=O)c2ccc(C)c(Br)c2)n1	none | KCNK9 block conf inactive | Kir2-1 spec inactive | HEK293 Tl ctr inactive
COc1ccc(OC(C)C(=O)N(C)Cc2nc(-c3cccc(C)c3)no2)cc1 (centres undefined)	none | KCNK9 block conf inactive | Kir2-1 spec inactive | HEK293 Tl ctr inactive
Cc1cc(Cl)ccc1C(=O)C1CCCN(C(=O)c2ccc3ncccc3c2)C1 (centres undefined)	none | KCNK9 block conf inactive | Kir2-1 spec inactive | HEK293 Tl ctr inactive
Cc1cc(C)nc(NS(=O)(=O)c2ccc(NC(=O)c3cc(-c4ccccc4)nc4ccccc34)cc2)n1	none
Cc1nonc1OCC(C)(COc1nonc1C)NC(=O)c1ccc(Cl)cc1	KCNK9 inh -9.1 | KCNK9 block conf 46% | Kir2-1 spec inactive | HEK293 Tl ctr 36%
CCCCCCCc1c(C#N)c(N)[nH]c(=S)c1C#N	KCNQ1 block 7 | KCNK9 block conf inactive | Kir2-1 spec inactive | HEK293 Tl ctr inactive
CCn1cnc2c1c(=O)n(Cc1nnc3n1-c1ccccc1SC3)c(=O)n2Cc1ccccc1	none | KCNK9 block conf inactive | Kir2-1 spec inactive | HEK293 Tl ctr inactive
Cn1c(=O)c2c(nc(N3CCc4ccccc4C3)n2Cc2ccccc2F)n(C)c1=O	none
Cc1ccc([N+](=O)[O-])c(OCCN2CCNCC2)c1	none | KCNK9 block conf inactive | Kir2-1 spec inactive | HEK293 Tl ctr inactive
CC(Oc1ccc(Cl)cc1Cl)C(=O)Nc1ccc(S(=O)(=O)Nc2cnc3ccccc3n2)cc1 (centres undefined)	none (no result: KCNK3 inh) | KCNK9 block conf inactive | Kir2-1 spec inactive | HEK293 Tl ctr inactive
COC(=O)c1ccc(N/C(=N/S(=O)(=O)c2ccccc2)c2ccccc2)cc1	none
Cc1ccccc1Nc1nnc(SCc2cc([N+](=O)[O-])cc3c2OCOC3)s1	KCNK9 inh -8.9 | KCNK9 block conf inactive | Kir2-1 spec inactive | HEK293 Tl ctr inactive
C=CCc1ccc(O)c(-c2cc(CC=C)ccc2O)c1	KCNK9 inh -17 | KCNK9 block conf 62% | Kir2-1 spec inactive | HEK293 Tl ctr inactive
Cc1ccc(C(=O)NCCSc2ccc(Cl)cc2)cc1[N+](=O)[O-]	none | KCNK9 block conf inactive | Kir2-1 spec inactive | HEK293 Tl ctr inactive
CC(NC(=O)C(=O)c1cn(CC(=O)N2CCOCC2)c2ccccc12)c1ccccc1 (centres undefined)	none
C=CCn1c(=NC(=O)CN2C(=O)CCC2=O)sc2cccc(OC)c21	none
Cc1nc(C(=O)N2CCc3c([nH]c4ccccc34)C2c2cc(F)ccc2F)cs1 (centres undefined)	KCNK9 inh -10 | KCNK9 block conf 46% | Kir2-1 spec inactive | HEK293 Tl ctr 31%
O=S(=O)(c1cccc(Cn2nnc(-c3ccccc3)n2)c1)N1CCOCC1	none (no result: KCNK9 inh, KCNQ1 block, KCNQ1 act, hERG protect)
CCOc1ccccc1N1CCN(C(=O)C2c3ccccc3Oc3ccccc32)CC1	KCNK9 inh -12.1, KCNK3 inh -9.33 | KCNK9 block conf 45.0% | Kir2-1 spec inactive | HEK293 Tl ctr 35.5%
CC(=O)c1ccc(OCCCCCCCOc2ccc(C(C)=O)cc2)cc1	KCNK9 inh -8.8 | KCNK9 block conf inactive | Kir2-1 spec inactive | HEK293 Tl ctr inactive
O=C(NCc1ccccc1)C1=C[C@H](C2CCCCC2)C[C@H](OCc2ccc(CO)cc2)O1	none | KCNK9 block conf inactive | Kir2-1 spec inactive | HEK293 Tl ctr inactive
CNC(=O)C12CC3CC(C1)CC(c1ccc(C)cc1)(C3)C2	none
O=[N+]([O-])c1ccc(O)c(/C=N/NC(=S)Nc2ccc(Cl)cc2Cl)c1	none | KCNK9 block conf inactive | Kir2-1 spec inactive | HEK293 Tl ctr inactive
